The source made the active and inactive calls. The rule behind the calls is not given here.
How the values were obtained:
[1] = Antiproliferative activity against human U251MG cells for 72 hrs by cyquant assay; format: functional, cell-based; settings: U-251, 72 h
Outline: (§1)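 CyQuant proliferation assay after 72 h compound exposure of cultured cells; relative viability normalized to DMSO-treated control; IC50 values derived. Glioma lines grown in RPMI or DMEM with 10% FBS and 1% nonessential amino acids.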

[2] = Cytotoxicity against mouse NIH/3T3 cells after 72 hrs by cyquant cells; format: cell-based; settings: NIH3T3, 72 h; outline: as §1
[3] = target: T1, Signal transducer and activator of transcription 3 (Homo sapiens, UniProt P40763); assay: Inhibition of Stat3 activity in human U251MG cells assessed as decrease in c-Myc expression at 5 uM after 24 hrs by immunoblot analysis; format: cell-based; settings: U-251
T1 sequence (P40763 whole entry): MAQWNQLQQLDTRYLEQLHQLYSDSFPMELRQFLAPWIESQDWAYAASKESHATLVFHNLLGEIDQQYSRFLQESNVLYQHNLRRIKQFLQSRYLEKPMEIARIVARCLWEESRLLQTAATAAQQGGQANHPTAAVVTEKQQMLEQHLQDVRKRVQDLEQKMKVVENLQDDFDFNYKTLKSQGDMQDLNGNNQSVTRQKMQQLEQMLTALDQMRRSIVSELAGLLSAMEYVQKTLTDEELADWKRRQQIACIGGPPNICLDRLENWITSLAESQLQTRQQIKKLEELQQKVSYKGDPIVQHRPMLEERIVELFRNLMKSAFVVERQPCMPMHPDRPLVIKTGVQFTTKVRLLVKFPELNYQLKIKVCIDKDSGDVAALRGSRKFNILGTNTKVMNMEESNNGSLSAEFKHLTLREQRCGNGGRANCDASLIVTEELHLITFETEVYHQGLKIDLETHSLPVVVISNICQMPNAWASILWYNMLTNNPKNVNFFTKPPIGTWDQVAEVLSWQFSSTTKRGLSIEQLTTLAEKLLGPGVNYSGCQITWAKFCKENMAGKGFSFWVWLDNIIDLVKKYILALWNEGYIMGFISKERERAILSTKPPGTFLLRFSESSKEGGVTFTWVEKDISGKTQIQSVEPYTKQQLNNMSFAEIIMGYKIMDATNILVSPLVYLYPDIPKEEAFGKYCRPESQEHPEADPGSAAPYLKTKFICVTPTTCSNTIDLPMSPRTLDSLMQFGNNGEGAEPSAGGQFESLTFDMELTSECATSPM
Outline: (§2)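 U251MG cells treated with 5 μM compound for 0–24 h. Whole-cell lysates immunoblotted for pStat3, Stat3, c-Myc, Bcl-2, Bcl-xL, Mcl-1, GAPDH. Control was 0.025% DMSO.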

[4] = target: T1, Signal transducer and activator of transcription 3; assay: Inhibition of Stat3 activity in human U251MG cells assessed as decrease in Bcl-2 expression at 5 uM after 24 hrs by immunoblot analysis; format: cell-based; settings: U-251; outline: as §2
[5] = target: T1, Signal transducer and activator of transcription 3; assay: Inhibition of Stat3 activity in human U251MG cells assessed as decrease in Mcl-1 expression at 5 uM after 24 hrs by immunoblot analysis; format: cell-based; settings: U-251; outline: as §2
[6] = target: T1, Signal transducer and activator of transcription 3; assay: Inhibition of Stat3 activity in human U251MG cells assessed as decrease in Bcl-xl expression at 5 uM after 24 hrs by immunoblot analysis; format: cell-based; settings: U-251; outline: as §2
[7] = target: Heat shock protein 105 kDa (Homo sapiens) (UniProt Q92598); assay: Decrease in Hsp105 expression in human U251MG cells at 5 uM for 1 hr by mass spectrometry relative to control; format: functional, cell-based; settings: U-251
Outline: (§3)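 U251MG cells treated 1 h with 5 μM compound; whole-cell lysates analyzed by global proteomics mass spectrometry; protein levels expressed relative to DMSO-treated cells.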

[8] = Decrease in vimentin expression in human U251MG cells at 5 uM for 1 hr by mass spectrometry relative to control; format: functional, cell-based; settings: U-251
Outline: (§4)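 Global proteomic mass spectrometry of lysates from U251MG cells treated 1 h with 5 μM compound; protein levels expressed relative to DMSO-treated cells.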

[9] = Decrease in TNAP2 expression in human U251MG cells at 5 uM for 1 hr by mass spectrometry relative to control; format: functional, cell-based; settings: U-251; outline: as §4
U-251 [10] = assay: Antitumor activity against human U251MG cells xenografted in mouse assessed as decrease in tumor growth at 2 mg/kg three times a week for 33 days administered via oral gavage; format: functional, organism-based
Outline: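 Female athymic nude mice, 4 weeks old, given subcutaneous flank injections of 7.3×10^6 U251MG cells in PBS/matrigel; dosing began at 170–250 mm3 tumors (day 20). Oral gavage 2 mg/kg, vehicle 1% DMSO, for 33 days. Caliper volumes V = 0.52×a²×b, compared with vehicle by paired t test; tumor lysates immunoblotted for pStat3, Stat3, GAPDH.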

Mus musculus = assay: Toxicity in mouse xenografted with U251MG cells assessed as effect on body weight at 2 mg/kg three times a week for 33 days administered via oral gavage; format: organism-based, U-251; settings: in vivo, 792 h
Outline: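 Four-week-old female athymic nude mice, injected subcutaneously in the left flank with 7.3×10^6 U251MG cells in PBS/matrigel (1:1). Tumors of 170–250 mm^3 formed by day 20, and groups were matched for mean size. Dosing was 2 mg/kg by oral gavage, three times weekly for 33 days, with 1% DMSO vehicle. Animals were monitored daily and weighed every 3 days.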

[11] = target: Tyrosine-protein kinase JAK2 (Homo sapiens) (UniProt O60674); assay: Modulation of Jak2 phosphorylation in human U251MG cells at 5 uM after 0.5 to 24 hrs by immunoblot analysis; format: cell-based; settings: U-251
Sequence of Tyrosine-protein kinase JAK2 (Homo sapiens) (O60674 whole entry): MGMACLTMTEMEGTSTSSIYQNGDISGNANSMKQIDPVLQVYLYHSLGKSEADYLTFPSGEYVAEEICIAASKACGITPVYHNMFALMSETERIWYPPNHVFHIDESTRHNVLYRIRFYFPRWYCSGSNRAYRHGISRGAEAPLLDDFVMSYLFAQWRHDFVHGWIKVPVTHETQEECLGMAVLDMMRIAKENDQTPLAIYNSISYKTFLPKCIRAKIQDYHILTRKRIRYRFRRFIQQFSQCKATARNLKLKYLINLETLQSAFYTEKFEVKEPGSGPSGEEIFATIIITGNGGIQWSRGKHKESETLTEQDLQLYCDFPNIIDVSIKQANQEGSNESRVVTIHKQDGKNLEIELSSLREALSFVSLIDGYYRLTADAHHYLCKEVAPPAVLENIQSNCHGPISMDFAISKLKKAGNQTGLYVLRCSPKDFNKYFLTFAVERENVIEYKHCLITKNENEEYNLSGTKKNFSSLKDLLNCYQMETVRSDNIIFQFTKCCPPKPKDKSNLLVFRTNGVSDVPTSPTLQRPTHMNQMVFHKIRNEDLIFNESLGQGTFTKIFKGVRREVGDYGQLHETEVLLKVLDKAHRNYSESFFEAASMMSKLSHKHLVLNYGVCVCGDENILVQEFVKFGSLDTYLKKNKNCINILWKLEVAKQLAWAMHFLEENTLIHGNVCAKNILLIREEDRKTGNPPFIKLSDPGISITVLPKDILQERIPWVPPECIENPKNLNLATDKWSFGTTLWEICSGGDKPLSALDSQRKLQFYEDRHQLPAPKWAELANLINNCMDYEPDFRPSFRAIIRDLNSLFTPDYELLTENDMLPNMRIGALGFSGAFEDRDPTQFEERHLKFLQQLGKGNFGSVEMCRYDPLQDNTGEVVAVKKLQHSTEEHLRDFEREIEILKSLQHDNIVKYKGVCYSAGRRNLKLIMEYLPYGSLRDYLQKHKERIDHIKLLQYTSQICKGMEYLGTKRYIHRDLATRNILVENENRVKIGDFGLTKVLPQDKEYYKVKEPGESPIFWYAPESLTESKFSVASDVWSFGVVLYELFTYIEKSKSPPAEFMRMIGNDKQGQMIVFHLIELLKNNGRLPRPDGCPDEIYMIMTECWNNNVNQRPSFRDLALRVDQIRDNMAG
Outline: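 U251MG glioma cells (RPMI or DMEM, 10% FBS, 1% nonessential amino acids) treated with 5 μM compound for 0–24 h; 0.025% DMSO control. Whole-cell lysates of equal total protein immunoblotted for pErk1/2, Erk1/2, pJAK2 and JAK2 with β-actin or GAPDH loading controls. Representative of 2–4 independent determinations.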

[12] = target: T1, Signal transducer and activator of transcription 3; assay: Inhibition of Stat3 phosphorylation in human U251MG cells transfected with Stat3 flag-tagged N-terminal domain at 5 uM after 1.5 hrs by immunoblot analysis; format: cell-based; settings: U-251
Outline: (§5)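 U251MG cells transiently transfected with 7.5–21 μg FLAG-Stat3 NTD, CCD, DBD or CTD plasmid, or pcDNA3 mock. Re-seeded 24 h later; after another 18 h, treated with or without 5 μM compound for 1.5 h. Whole-cell lysates immunoblotted for FLAG, pY705Stat3, Stat3, GAPDH. 0.025% DMSO control. Representative of 2 independent determinations.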

[13] = target: T1, Signal transducer and activator of transcription 3; assay: Inhibition of Stat3 phosphorylation in human U251MG cells transfected with Stat3 flag-tagged coliled coil domain at 5 uM after 1.5 hrs by immunoblot analysis; format: cell-based; settings: U-251; outline: as §5
[14] = target: T1, Signal transducer and activator of transcription 3; assay: Inhibition of Stat3 phosphorylation in human U251MG cells transfected with Stat3 flag-tagged C-terminal domain at 5 uM after 1.5 hrs by immunoblot analysis; format: cell-based; settings: U-251; outline: as §5
[15] = target: T1, Signal transducer and activator of transcription 3; assay: Inhibition of Stat3 phosphorylation in human U251MG cells transfected with Stat3 flag-tagged DNA-binding domain at 5 uM after 1.5 hrs by immunoblot analysis; format: cell-based; settings: U-251; outline: as §5
[16] = Cytotoxicity against mouse V-Src -transformed NIH/3T3 cells at 1 uM by trypan blue exclusion with phase contrast microscopy; format: cell-based; settings: nih3t3, 1 µM
[17] = Cytotoxicity against mouse V-Src -transformed NIH/3T3 cells at 2.5 uM by trypan blue exclusion with phase contrast microscopy; format: cell-based; settings: nih3t3, 2.5 µM
[18] = Cytotoxicity against mouse NIH/3T3 cells at 1 uM by trypan blue exclusion with phase contrast microscopy; format: cell-based; settings: nih3t3, 1 µM
[19] = Cytotoxicity against mouse NIH/3T3 cells at 2.5 uM by trypan blue exclusion with phase contrast microscopy; format: cell-based; settings: nih3t3, 2.5 µM
[20] = Cell cycle arrest in human U251MG cells assessed as accumulation at G2/M phase at 5 uM for 15 hrs by flow cytometry; format: functional, cell-based; settings: U-251
U-251 [21] = assay: Induction of apoptosis in human U251MG cells assessed as PARP level at 8 uM after 24 to 48 hrs by immunoblot analysis; format: functional, cell-based
U-251 [22] = assay: Induction of apoptosis in human U251MG cells assessed as cleaved caspase 3 level at 8 uM after 24 to 48 hrs by immunoblot analysis; format: functional, cell-based
[23] = target: Stalled ribosome sensor GCN1 (Homo sapiens) (UniProt Q92616); assay: Decrease in GCN1 expression in human U251MG cells at 5 uM for 1 hr by mass spectrometry relative to control; format: functional, cell-based; settings: U-251; outline: as §3
Sequence of Stalled ribosome sensor GCN1 (Homo sapiens) (Q92616 whole entry): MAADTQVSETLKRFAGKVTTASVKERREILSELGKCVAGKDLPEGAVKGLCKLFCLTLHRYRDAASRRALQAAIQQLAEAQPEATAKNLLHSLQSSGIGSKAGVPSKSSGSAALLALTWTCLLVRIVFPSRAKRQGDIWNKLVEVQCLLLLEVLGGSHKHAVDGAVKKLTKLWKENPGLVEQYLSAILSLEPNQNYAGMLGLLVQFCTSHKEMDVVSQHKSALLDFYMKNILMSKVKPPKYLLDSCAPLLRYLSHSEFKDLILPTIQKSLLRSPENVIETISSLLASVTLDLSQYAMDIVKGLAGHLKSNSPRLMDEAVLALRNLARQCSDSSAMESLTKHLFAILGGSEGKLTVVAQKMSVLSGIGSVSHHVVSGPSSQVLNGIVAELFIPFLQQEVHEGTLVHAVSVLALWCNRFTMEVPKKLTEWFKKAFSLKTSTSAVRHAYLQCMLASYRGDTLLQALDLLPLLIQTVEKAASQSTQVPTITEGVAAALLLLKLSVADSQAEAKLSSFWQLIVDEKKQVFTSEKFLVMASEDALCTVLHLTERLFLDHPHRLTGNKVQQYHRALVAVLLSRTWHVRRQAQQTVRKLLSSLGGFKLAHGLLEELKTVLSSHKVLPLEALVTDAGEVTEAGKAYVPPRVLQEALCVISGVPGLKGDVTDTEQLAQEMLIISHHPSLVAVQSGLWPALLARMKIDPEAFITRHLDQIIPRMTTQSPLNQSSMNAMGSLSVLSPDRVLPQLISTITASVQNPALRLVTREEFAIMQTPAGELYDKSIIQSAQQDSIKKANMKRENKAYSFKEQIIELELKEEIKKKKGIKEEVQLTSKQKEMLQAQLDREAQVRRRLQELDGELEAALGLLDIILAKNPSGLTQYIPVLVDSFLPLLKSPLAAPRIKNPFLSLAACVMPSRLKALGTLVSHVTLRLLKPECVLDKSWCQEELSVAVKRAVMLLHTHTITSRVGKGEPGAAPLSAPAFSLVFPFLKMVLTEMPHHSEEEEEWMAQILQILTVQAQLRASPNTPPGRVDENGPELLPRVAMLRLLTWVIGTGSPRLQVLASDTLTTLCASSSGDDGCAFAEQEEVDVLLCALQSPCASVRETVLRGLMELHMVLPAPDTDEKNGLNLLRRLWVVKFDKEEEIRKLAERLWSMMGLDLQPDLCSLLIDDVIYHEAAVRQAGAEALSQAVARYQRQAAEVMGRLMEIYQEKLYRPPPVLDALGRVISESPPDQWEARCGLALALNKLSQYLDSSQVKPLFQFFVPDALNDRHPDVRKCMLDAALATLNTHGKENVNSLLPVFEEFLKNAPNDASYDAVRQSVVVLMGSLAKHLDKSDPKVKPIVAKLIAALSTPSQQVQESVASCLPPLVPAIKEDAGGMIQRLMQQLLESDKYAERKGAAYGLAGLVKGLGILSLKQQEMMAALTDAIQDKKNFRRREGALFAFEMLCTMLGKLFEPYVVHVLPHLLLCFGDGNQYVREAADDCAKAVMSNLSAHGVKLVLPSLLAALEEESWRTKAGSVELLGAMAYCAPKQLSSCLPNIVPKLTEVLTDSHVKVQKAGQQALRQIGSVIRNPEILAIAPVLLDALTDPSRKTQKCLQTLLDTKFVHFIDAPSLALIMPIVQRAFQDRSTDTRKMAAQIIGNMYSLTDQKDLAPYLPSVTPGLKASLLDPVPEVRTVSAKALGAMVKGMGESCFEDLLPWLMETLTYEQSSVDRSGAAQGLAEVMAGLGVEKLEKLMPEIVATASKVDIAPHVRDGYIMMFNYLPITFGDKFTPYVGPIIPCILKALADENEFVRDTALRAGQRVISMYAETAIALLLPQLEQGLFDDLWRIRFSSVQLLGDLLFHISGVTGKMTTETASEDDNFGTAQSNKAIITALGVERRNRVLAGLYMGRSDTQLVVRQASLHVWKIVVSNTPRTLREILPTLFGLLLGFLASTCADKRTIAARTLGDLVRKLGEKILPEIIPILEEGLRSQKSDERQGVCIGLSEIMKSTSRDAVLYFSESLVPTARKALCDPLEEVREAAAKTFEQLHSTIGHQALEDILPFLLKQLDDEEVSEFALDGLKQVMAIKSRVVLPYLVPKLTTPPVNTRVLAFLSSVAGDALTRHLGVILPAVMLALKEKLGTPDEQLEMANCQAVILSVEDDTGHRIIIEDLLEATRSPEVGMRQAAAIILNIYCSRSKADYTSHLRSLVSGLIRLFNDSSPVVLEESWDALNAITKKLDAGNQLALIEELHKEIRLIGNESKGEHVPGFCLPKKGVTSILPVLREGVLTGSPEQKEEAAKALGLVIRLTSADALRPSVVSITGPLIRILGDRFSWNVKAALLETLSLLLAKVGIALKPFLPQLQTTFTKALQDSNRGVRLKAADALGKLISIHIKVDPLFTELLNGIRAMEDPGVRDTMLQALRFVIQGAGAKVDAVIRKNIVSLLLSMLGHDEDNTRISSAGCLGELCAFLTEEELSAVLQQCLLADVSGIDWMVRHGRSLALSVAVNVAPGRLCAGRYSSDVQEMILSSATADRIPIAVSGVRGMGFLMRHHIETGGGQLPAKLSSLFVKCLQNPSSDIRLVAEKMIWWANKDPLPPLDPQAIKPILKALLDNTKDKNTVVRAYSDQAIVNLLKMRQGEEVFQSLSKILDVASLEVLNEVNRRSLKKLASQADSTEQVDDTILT

[24] = Decrease in G6PD expression in human U251MG cells at 5 uM for 1 hr by mass spectrometry relative to control; format: functional, cell-based; settings: U-251; outline: as §3
[25] = Decrease in TxR1 cytoplasmic isoform 3 expression in human U251MG cells at 5 uM for 1 hr by mass spectrometry relative to control; format: functional, cell-based; settings: U-251; outline: as §4
[26] = target: Signal transducer and activator of transcription 3 (Mus musculus) (UniProt P42227); assay: Inhibition of Stat3 dimer DNA binding activity in mouse NIH3T3/vSrc nuclear extract at 10 uM preincubated for 30 mins followed by addition of radiolabeled probe hSIE for 30 mins by EMSA in presence of 50 uM Cys
Sequence of Signal transducer and activator of transcription 3 (Mus musculus) (P42227 whole entry): as the sequence (P40763 whole entry) above, with E760D counted along it

C/C=C(\C)C(=O)O[C@H]1C[C@@H](C)[C@]2(OC)CC[C@](C)(/C=C3/OC(=O)C(COC(C)=O)=C31)O2
IC50 [1]: 3400 nM

C/C=C(\C)C(=O)O[C@H]1C[C@@H](C)[C@]2(O)CC[C@](C)(/C=C3/OC(=O)C(COC(C)=O)=C31)O2
IC50 [2]: 2000 nM | inhibition [3]: Active | inhibition [4]: Active | inhibition [5]: Active | inhibition [6]: Active | fold change (FC) [7]: 0.501 | fold change (FC) [8]: 0.308 | fold change (FC) [9]: 0.449 | Activity (U-251 [10]): Active | Activity (Mus musculus): Non-toxic | Activity [11]: Active | inhibition [12]: Active | inhibition [13]: Active | inhibition [14]: Active | inhibition [15]: inactive | IC50 [1]: 1700 nM

C/C=C(\C)C(=O)OCC1=C2/C(=C\[C@@]3(C)CC[C@](O)(O3)[C@H](C)C[C@@H]2O)OC1=O
Activity [16]: Toxic | Activity [17]: Toxic | Activity [18]: Non-toxic | Activity [19]: Non-toxic | Activity [20]: Active | Activity (U-251 [21]): inactive | Activity (U-251 [22]): inactive | fold change (FC) [23]: 0.555 | fold change (FC) [24]: 0.275 | fold change (FC) [25]: 0.305 | Activity (U-251 [10]): Active | Activity (Mus musculus): Non-toxic | inhibition [26]: Active
